The results in this text go back to ChEMBL document CHEMBL4330115, “Discovery of a new class of valosine containing protein (VCP/P97) inhibitors for the treatment of non-small cell lung cancer” (Bioorg Med Chem, 2019).

The structures appear in SMILES notation.

Series [1] addresses Transitional endoplasmic reticulum ATPase (Homo sapiens, UniProt P55072). Briefly: Inhibition of human p97 using ATP as substrate after 60 mins by ADP-Glo assay. (In ADP-Glo the light output rises with the ADP produced.)
The subject of a further series is A549. Briefly: Antiproliferative activity against human A549 cells after 72 hrs by CCK-8 assay. In kind it is functional, cell-based. The following applies: A549, 72 h. (In general: Tetrazolium assays rely on reduction of a dye to a coloured formazan, in cell work by metabolically active cells.)
The nature of series [2]: Half life in dog liver microsomes at 1 uM after 60 mins by LC-MS analysis. In kind it is ADME, Canis lupus familiaris, Microsome. (In general: Liver microsomes are a subcellular fraction often used to study metabolism.)
The nature of series [3]: Cmax in Sprague-Dawley rat at 30 mg/kg, ig administered as single dose by LC-MS/MS analysis. In kind it is ADME, organism-based. Also noted: dose 30 mg/kg, route intragastric. The note with it: in vivo, po. The gist of the method:
(§1)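 Male Sprague-Dawley rats received a single dose, iv by tail vein at 5 mg/kg or orally (ig) at 30 mg/kg. Vehicle was a solution of 40% PEG400, 10% castor oil, 5% EtOH and 45% buffered saline. Orbital sinus blood (0.1 mL) was taken into heparinized tubes at 2, 5, 15 and 30 min and at 1, 2, 4, 8 and 24 h, then centrifuged for plasma.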

Series [4] can be described thus: AUC (0 to t) in Sprague-Dawley rat at 5 mg/kg, iv administered as single dose by LC-MS/MS analysis. In kind it is ADME, organism-based. The note with it: in vivo. The gist of the method: as §1
Series [5] can be described thus: Cmax in Sprague-Dawley rat at 5 mg/kg, iv administered as single dose by LC-MS/MS analysis. In kind it is ADME, organism-based. Also on record: dose 5 mg/kg, route intravenous. The note with it: in vivo. The gist of the method: as §1
The nature of series [6]: MRT in Sprague-Dawley rat at 30 mg/kg, ig administered as single dose by LC-MS/MS analysis. In kind it is ADME, organism-based. The following applies: in vivo, po. The gist of the method: as §1
The nature of series [7]: Oral bioavailability in Sprague-Dawley rat at 30 mg/kg administered as single dose by LC-MS/MS analysis. It counts as ADME, organism-based. The following applies: in vivo. The gist of the method:
as §1

The nature of series [8]: AUC (0 to infinity) in Sprague-Dawley rat at 5 mg/kg, iv administered as single dose by LC-MS/MS analysis. It counts as ADME, organism-based. Also on record: dose 5 mg/kg, route intravenous, time infinity. The following applies: in vivo. Summed up: as §1
Series [9] can be described thus: Half life in mouse liver microsomes at 1 uM after 60 mins by LC-MS analysis. It counts as ADME, Microsome.
Series [10] can be described thus: Half life in monkey liver microsomes at 1 uM after 60 mins by LC-MS analysis. In kind it is ADME, Macaca mulatta, Microsome. The following applies: rhesus monkey.
The nature of series [11]: Half life in Sprague-Dawley rat at 5 mg/kg, iv administered as single dose by LC-MS/MS analysis. It counts as ADME, organism-based. The note with it: in vivo. Summed up: as §1
A short description of series [12]: Intrinsic clearance in dog liver microsomes at 1 uM after 60 mins by LC-MS analysis. It counts as ADME, Canis lupus familiaris, Microsome. The following applies: 1 h.
The nature of series [13]: Half life in Sprague-Dawley rat at 30 mg/kg, ig administered as single dose by LC-MS/MS analysis. It counts as ADME, organism-based. The note with it: in vivo, po. The gist of the method: as §1
The nature of series [14]: Tmax in Sprague-Dawley rat at 5 mg/kg, iv administered as single dose by LC-MS/MS analysis. In kind it is ADME, organism-based. The note with it: in vivo. The gist of the method:
as §1

A short description of series [15]: MRT in Sprague-Dawley rat at 5 mg/kg, iv administered as single dose by LC-MS/MS analysis. The note with it: in vivo. In kind it is ADME, organism-based. Summed up: as §1
A short description of series [16]: AUC (0 to t) in Sprague-Dawley rat at 30 mg/kg, ig administered as single dose by LC-MS/MS analysis. The note with it: in vivo, po. In kind it is ADME, organism-based. Summed up:
as §1

Series [17] can be described thus: Tmax in Sprague-Dawley rat at 30 mg/kg, ig administered as single dose by LC-MS/MS analysis. The following applies: in vivo, po. In kind it is ADME, organism-based. The gist of the method: as §1
A short description of series [18]: AUC (0 to infinity) in Sprague-Dawley rat at 30 mg/kg, ig administered as single dose by LC-MS/MS analysis. The note with it: in vivo, po. It counts as ADME, organism-based. Also noted: dose 30 mg/kg, route intragastric, time infinity. The gist of the method: as §1
The nature of series [19]: Half life in rat liver microsomes at 1 uM after 60 mins by LC-MS analysis. In kind it is ADME, Microsome.
Series [20] can be described thus: Intrinsic clearance in rat liver microsomes at 1 uM after 60 mins by LC-MS analysis. It counts as ADME, Microsome. The following applies: 1 h.
Series [21] is described as follows: Half life in human liver microsomes at 1 uM after 60 mins by LC-MS analysis. In kind it is ADME, Microsome.
A short description of series [22]: Intrinsic clearance in mouse liver microsomes at 1 uM after 60 mins by LC-MS analysis. The following applies: 1 h. In kind it is ADME, Microsome.
Series [23] in a line: Intrinsic clearance in monkey liver microsomes at 1 uM after 60 mins by LC-MS analysis. In kind it is ADME, Macaca mulatta, Microsome. The note with it: rhesus monkey, 1 h.
A short description of series [24]: Intrinsic clearance in human liver microsomes at 1 uM after 60 mins by LC-MS analysis. In kind it is ADME, Microsome. The following applies: 1 h.

Transitional endoplasmic reticulum ATPase, sequence (P55072 whole entry): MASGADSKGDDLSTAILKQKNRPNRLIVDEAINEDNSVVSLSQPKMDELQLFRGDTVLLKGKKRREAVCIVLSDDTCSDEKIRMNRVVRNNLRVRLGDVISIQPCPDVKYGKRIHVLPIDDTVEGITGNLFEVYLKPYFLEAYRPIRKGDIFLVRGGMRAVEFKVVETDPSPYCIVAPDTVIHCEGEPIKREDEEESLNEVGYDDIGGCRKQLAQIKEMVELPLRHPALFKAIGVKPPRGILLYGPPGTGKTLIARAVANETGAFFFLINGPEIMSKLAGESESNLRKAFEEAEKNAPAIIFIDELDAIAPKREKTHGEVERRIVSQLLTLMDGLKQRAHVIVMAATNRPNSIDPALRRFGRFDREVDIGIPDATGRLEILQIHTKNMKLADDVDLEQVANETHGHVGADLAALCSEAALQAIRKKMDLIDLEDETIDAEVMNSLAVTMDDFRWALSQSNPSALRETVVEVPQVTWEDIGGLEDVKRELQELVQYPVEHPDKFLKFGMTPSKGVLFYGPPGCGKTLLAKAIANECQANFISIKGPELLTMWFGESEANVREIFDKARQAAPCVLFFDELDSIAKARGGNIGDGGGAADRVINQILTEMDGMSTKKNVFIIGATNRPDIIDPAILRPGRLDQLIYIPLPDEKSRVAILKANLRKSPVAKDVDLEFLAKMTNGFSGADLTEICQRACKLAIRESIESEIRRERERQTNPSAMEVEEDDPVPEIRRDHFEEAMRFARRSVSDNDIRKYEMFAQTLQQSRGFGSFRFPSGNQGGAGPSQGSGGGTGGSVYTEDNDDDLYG

Turning to `Cc1cc2c(C(N)=O)cccc2n1-c1nc2c(c(NCc3ccccc3)n1)CCCCCC2`, the IC50 (in general, the concentration that inhibits the measured activity by half) in series [1] (read-out: IC50) was determined as 0.12 µM.

Take `CC(=O)Nc1cccc2c1ccn2-c1nc2c(c(NCc3ccccc3)n1)COCC2`: the concentration for half-maximal inhibition (IC50) in [1] (read-out: IC50) is 0.922 µM.

On to `NC(=O)c1cccc(Nc2nc3c(c(NCc4ccccc4)n2)COCC3)c1`, for which the IC50 entry in [1] is recorded as “Not Active”.

On to `Cc1cc2c(NS(=O)(=O)C3CC3)cccc2n1-c1nc2c(c(NCc3ccccc3)n1)COCC2`, for which the IC50 stood at 2.1 µM in the series on A549 and 0.0346 µM in series [1] (read-out: IC50).

As to `C=CC(=O)Nc1cccc2c1cc(C)n2-c1nc2c(c(NCc3ccccc3)n1)COCC2`, the IC50 turned out to be 4.6 µM in the series with A549 and 0.0583 µM in series [1] (read-out: IC50).

With `Cc1cc2c(C(N)=O)cccc2n1-c1nc2c(c(NCc3ccccc3)n1)CCCCC2`, the IC50 in the series on A549 was 2.6 µM; in series [1] (read-out: IC50), 0.0828 µM.

For the molecule `Cc1cc2c(C(N)=O)cccc2n1-c1nc2c(c(NCC3CC3)n1)COCC2`, in series [1], the IC50 entry is “Not Active”.

Regarding `Cc1cc2c(NS(=O)(=O)c3ccccc3)cccc2n1-c1nc2c(c(NCc3ccccc3)n1)COCC2`, the IC50 in series [1] (read-out: IC50) is 0.135 µM.

Regarding `Cc1cc2c(NS(C)(=O)=O)cccc2n1-c1nc2c(c(NCc3ccccc3)n1)COCC2`, the half-life (in general, how long it takes for the measured level to halve) at 1 µM was 36.3 min in series [2]; 47.8 min in series [9]; 12.3 min in series [10]; 16.8 min in series [19]; 42.3 min in series [21]. Besides, the figures for the Cmax in series [3] and in series [5] were 191 ng/mL and 3380 ng/mL, respectively. Further, the values for the IC50 (in the series on A549; in series [1] (read-out: IC50)) were 1.6 µM and 0.0364 µM, respectively. For the same molecule, the AUC(0-t) – broadly, the area under the concentration-time curve up to a stated or last time point – in [4] stood at 6950 ng·h/mL; in [16], 1770 ng·h/mL. Also, the MRT (in general, the average time that molecules of a dose stay in the body) in [6] was 425 min; in series [15] it was 271 min. Moreover, in [7], the bioavailability (commonly the share of a dose that reaches the circulation, judged against a reference dose that is usually intravenous) was 4.2%. The AUC(0-inf) (as a rule, total exposure, with the tail of the curve extrapolated) in series [8] is 7420 ng·h/mL; in series [18], 2560 ng·h/mL. Further, the half-life in [11] was 218 min; in series [13], 274 min. For the same molecule, the CLint in series [12] was found to be 55 mL/min/kg; in series [20] it was 149 mL/min/kg; in series [22] it was 114 mL/min/kg; in series [23], 152 mL/min/kg; in [24], 29.5 mL/min/kg. Moreover, the Tmax (usually the time from dosing to the highest level) in series [14] was found to be 3 min; in series [17] it was 160 min.

Take `Cc1cc2c(C(N)=S)cccc2n1-c1nc2c(c(NCc3ccccc3)n1)COCC2`: the IC50 in series [1] (read-out: IC50) amounted to 0.193 µM.

`C=CC(=O)Nc1cccc2c1cc(C)n2-c1nc2c(c(NCC3CC3)n1)COCC2`: in series [1], the IC50 entry is “Not Active”.

`Cc1cc2c(NC(=O)/C=C/CN(C)C)cccc2n1-c1nc2c(c(NCc3ccccc3)n1)COCC2`: in [1] (read-out: IC50), the IC50 was 0.387 µM.

Take `CC(=O)Nc1cccc2c1cc(C)n2-c1nc2c(c(NCc3ccccc3)n1)COCC2`: the IC50 in series [1] (read-out: IC50) was determined as 0.129 µM.

For the molecule `Cc1cc2c(NC(=O)CN3CCCC3)cccc2n1-c1nc2c(c(NCc3ccccc3)n1)COCC2`, in [1] (read-out: IC50), the IC50 came to 0.449 µM.

Turning to `Cc1cc2c(C(N)=O)cccc2n1-c1nc2c(c(NCCN3CCOCC3)n1)COCC2`, the IC50 entry in [1] is “Not Active”.

In the case of `Cc1cc2c(C(N)=O)cccc2n1-c1nc2c(c(NCc3ccncc3)n1)COCC2`, the IC50 entry in series [1] is “Not Active”.

For `C=CC(=O)Nc1cccc2c1cc(C)n2-c1nc2c(c(NCc3cccc4ccccc34)n1)COCC2`, in [1], the IC50 entry is “Not Active”.

In the case of `Cc1cc2c(NS(=O)(=O)C(F)(F)F)cccc2n1-c1nc2c(c(NCc3ccccc3)n1)COCC2`, the IC50 in series [1] (read-out: IC50) was 0.101 µM.

With `C=CC(=O)Nc1cccc2c1cc(C)n2-c1nc2c(c(NCc3ccncc3)n1)COCC2`, the IC50 in [1] (read-out: IC50) is 5.1 µM.

As for `Cc1cc2c(NC(=O)CCl)cccc2n1-c1nc2c(c(NCc3ccccc3)n1)COCC2`, the IC50 in [1] (read-out: IC50) worked out at 0.308 µM.

In the case of `Cc1cc2c(C(N)=O)cccc2n1-c1nccc(NCc2ccccc2)n1`, the IC50 in series [1] (read-out: IC50) amounted to 0.161 µM.

As to `Cc1cc2c(NC(=O)/C=C/c3ccccc3)cccc2n1-c1nc2c(c(NCc3ccccc3)n1)COCC2`, the IC50 in series [1] (read-out: IC50) stood at 0.447 µM.

Turning to `Cc1cc2c(C(N)=O)cccc2n1-c1nc2c(c(NCc3ccccc3)n1)COCC2` [CB-5083], the half-life at 1 µM in series [2] was determined as 36.5 min; in series [9], 141 min; in [10] it was 14.7 min; in series [19] it was 17 min; in series [21], 25.8 min. Also, the CLint was 54.7 mL/min/kg in series [12]; 146 mL/min/kg in series [20]; 38.6 mL/min/kg in series [22]; 127 mL/min/kg in [23]; 48.4 mL/min/kg in series [24].
